MDM2 E3 inh: inhibitors of human Mdm2 E3 ubiquitin ligase | signal enhancement, % at 5 µM | cell-based MDM2 ubiquitination luciferase reporter, 2 h; 0 = plate control, 100 = twice control, blank-subtracted | 210,000 compounds, 0.11% hits | Q00987 | AID 1230;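 active = signal enhancement of 30% or more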;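 also: luminescence tracks abundance of the self-degrading MDM2-luciferase fusion protein; higher signal means inhibition of MDM2 E3 ligase activity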
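test system = mammalian cells stably expressing self-ubiquitinating, self-degrading MDM2 E3–luciferase fusion | quantity = 2000 cells/well | incubation = cell settling 4 h, compound treatment 2 h, both 37 °C | signal = luminescence with SteadyLite reagent, 15 min at room temperature | evaluation = % enhancement relative to plate controls after blank subtraction | benchmarks = plate controls and plate blanks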
PKD1 inh: blocks activity of human protein kinase D1; Q15139; PKD1 kinase fluorescence polarization assay; inhibition, % (concentration not given with the values); 200,000 compounds, 0.056% hits; AID 797; in the data active = inhibition above about 50%
Target sequence (Q15139 whole entry, looked up): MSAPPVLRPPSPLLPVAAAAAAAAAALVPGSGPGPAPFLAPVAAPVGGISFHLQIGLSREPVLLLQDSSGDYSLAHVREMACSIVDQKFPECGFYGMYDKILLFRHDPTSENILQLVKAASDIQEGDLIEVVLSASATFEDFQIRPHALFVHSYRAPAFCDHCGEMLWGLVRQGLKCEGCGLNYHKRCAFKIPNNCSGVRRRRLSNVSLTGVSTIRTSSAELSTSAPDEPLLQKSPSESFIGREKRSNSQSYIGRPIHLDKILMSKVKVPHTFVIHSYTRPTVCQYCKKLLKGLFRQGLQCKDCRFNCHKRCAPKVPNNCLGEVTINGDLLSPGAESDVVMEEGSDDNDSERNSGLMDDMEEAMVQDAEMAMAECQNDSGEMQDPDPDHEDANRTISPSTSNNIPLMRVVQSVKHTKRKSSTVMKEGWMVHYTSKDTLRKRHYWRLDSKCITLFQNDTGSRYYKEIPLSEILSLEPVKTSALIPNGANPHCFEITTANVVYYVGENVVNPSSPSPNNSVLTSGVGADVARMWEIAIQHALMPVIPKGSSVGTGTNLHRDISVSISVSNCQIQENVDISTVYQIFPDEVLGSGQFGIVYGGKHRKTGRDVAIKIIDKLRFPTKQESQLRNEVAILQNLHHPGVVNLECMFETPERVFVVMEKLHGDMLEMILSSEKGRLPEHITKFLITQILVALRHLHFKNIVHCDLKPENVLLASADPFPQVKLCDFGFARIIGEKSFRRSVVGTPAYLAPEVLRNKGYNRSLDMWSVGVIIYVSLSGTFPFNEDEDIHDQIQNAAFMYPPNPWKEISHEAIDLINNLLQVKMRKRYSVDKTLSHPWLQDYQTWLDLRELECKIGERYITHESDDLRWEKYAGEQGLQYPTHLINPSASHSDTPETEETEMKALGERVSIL
m-calpain inh: inhibitors of pig calpain II; 220,000 compounds, 0.37% hits; purified calpain II, fluorogenic peptide substrate, 30 min; inhibition, % at 16 µM;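 active = inhibition above about 50%, limit read from the data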
ROMK primary: modulators of human ROMK potassium channel | B-score at 10 µM | AID 1918 | P48048 | Tet-inducible ROMK, thallium flux fluorescence; actives lie on both sides | 130,000 compounds, 2% hits;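 active = signal ratio slope over the read window, or its plate-corrected B-score, at least 3 SD from the plate mean, either direction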;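 also: B-score of the F/F0 ratio slope over 7 to 12 s after thallium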
Arbovirus inh: antivirals against arbovirus infection | arbovirus infection cell-based antiviral screen | inhibition, % at 10 µM | 200,000 compounds, 0.37% hits; in the data active = inhibition above about 30%
Cl transport mod: KCC2 (human) Cl- transport modulation; Q9H2X9; KCC2 cells, thallium flux FluoZin-2 fluorescence; B-score of Tl+ flux slope (higher = more flux/activation; lower = inhibition) at 10 µM; 190,000 compounds, 2.2% hits; AID 1456;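 active = thallium flux slope and its plate-corrected score both differing from the plate sample mean at a set confidence after two filtering rounds, in either direction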;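 also: slope of fluorescence scaled to starting intensity during 10 to 20 s after thallium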
* marks the source's active call; other numbers are inactive results. In the library only some 3.7% were active in any assay of this set; here they are far more common.

O=C(N/N=C/c1c[nH]c2ccccc12)C1COc2ccccc2O1 (stereo unspecified) was read as MDM2 E3 inh -9, PKD1 inh -1, m-calpain inh 6, Arbovirus inh 2 and Cl transport mod -1.8.
Screening CC(C)n1c(=S)[nH]c2ccccc2c1=O returned MDM2 E3 inh -6, PKD1 inh 1, m-calpain inh -14, Arbovirus inh -6 and Cl transport mod 37*.
`COc1ccccc1C(=O)NCC1CCN(c2ccc(S(=O)(=O)N3CCOCC3)cc2)CC1` gave MDM2 E3 inh -10, PKD1 inh 5, m-calpain inh -9, ROMK primary 0.79, Arbovirus inh 45* and Cl transport mod 1.3.
`COC(=O)CSC1=C(C#N)C(=O)NC(c2ccccc2)S1` (stereo unspecified) gave MDM2 E3 inh 40*, PKD1 inh 7, m-calpain inh -1, ROMK primary -0.51 and Arbovirus inh 2.
CNC(=S)NNC(=O)c1ccccc1F was read as MDM2 E3 inh -12, PKD1 inh -8, m-calpain inh 90*, ROMK primary 0.2, Arbovirus inh 7 and Cl transport mod 0.56.
Screening O=C(O)CC/C(=C\c1cc([N+](=O)[O-])ccc1Cl)c1nc2ccccc2s1 returned MDM2 E3 inh 6, PKD1 inh -4, m-calpain inh -25, Arbovirus inh -8 and Cl transport mod -10*.
For CCCCCCSc1nnc(-c2cnn(-c3ccccc3)c2-n2cccc2)n1C the results were MDM2 E3 inh -9, PKD1 inh 5, m-calpain inh 56*, ROMK primary -2.4, Arbovirus inh -37 and Cl transport mod -2.6.
Cc1cc(C(=O)N2CCN(c3ccccn3)CC2)no1 was read as MDM2 E3 inh -7, PKD1 inh -3, m-calpain inh -16, Arbovirus inh -5 and Cl transport mod 0.21.
CCOC(=O)c1c(-c2cccs2)csc1NC(=O)c1ccncc1 was read as MDM2 E3 inh -1, PKD1 inh 8, m-calpain inh inactive, ROMK primary 1.9, Arbovirus inh -2 and Cl transport mod -0.49.
CCc1nc(SCC(=O)N2CC(=O)Nc3ccccc32)c2c(C)c(C)sc2n1 was read as MDM2 E3 inh 17, PKD1 inh 4, m-calpain inh -4, Arbovirus inh -4 and Cl transport mod 5.5*.
`O=C(O)CCC(=O)NNc1ccccc1[N+](=O)[O-]` gave MDM2 E3 inh -3, PKD1 inh -6, m-calpain inh -6, ROMK primary 0.75, Arbovirus inh -5 and Cl transport mod 0.36.
For COc1cccc(CSc2nc3cc4c(cc3cc2C)OCCO4)c1 the results were MDM2 E3 inh -5, PKD1 inh 1, m-calpain inh 18, ROMK primary 0.17, Arbovirus inh -6 and Cl transport mod 0.99.
O=C1NC(c2ccccc2)Nc2c1sc(=S)n2-c1ccccc1 (stereo unspecified) was read as MDM2 E3 inh -9, PKD1 inh -2, m-calpain inh 4, ROMK primary 0.87, Arbovirus inh 18 and Cl transport mod -1.1.
`Cn1c(/C(C#N)=C(\O)CN2CCN(Cc3ccccc3)CC2)nc2ccccc21` gave MDM2 E3 inh -17, PKD1 inh -19, m-calpain inh 13, ROMK primary -1.1, Arbovirus inh -7 and Cl transport mod -6.1*.
Screening Cc1cc(=O)oc2cc(OCC(=O)Nc3ccc(S(=O)(=O)N(C)C)cc3)ccc12 returned MDM2 E3 inh -10 and m-calpain inh -177.
For CCOC(=O)c1ccc(CC(=O)c2ccc(O)c(O)c2O)o1 the results were MDM2 E3 inh -22, PKD1 inh 8, m-calpain inh 58*, ROMK primary -0.48, Arbovirus inh -3 and Cl transport mod 1.7.
For CN(C)/C=N/c1cc(=O)[nH]c(=O)n1C the results were PKD1 inh -1, m-calpain inh 21, ROMK primary 0.072, Arbovirus inh 4 and Cl transport mod 0.57.
CCOc1ccc(/C=C2/SC(=O)NC2=S)cc1 was read as MDM2 E3 inh -26, PKD1 inh 5, m-calpain inh -19, ROMK primary 4.4*, Arbovirus inh 0 and Cl transport mod 69*.
For Cc1ccc(NC(=S)N=Nc2c(O)n(C)c3ccc(S(=O)(=O)N4CCOCC4)cc23)cc1 the results were MDM2 E3 inh -4, PKD1 inh 3, m-calpain inh -21, Arbovirus inh -25 and Cl transport mod 9.6*.
For O=C(Nc1cnn(Cc2ccc(F)cc2)c1)c1cc(-c2ccco2)on1 the results were MDM2 E3 inh -3, PKD1 inh -7, m-calpain inh -83, ROMK primary -0.87, Arbovirus inh -28 and Cl transport mod -0.11.
CCc1nnc(NS(=O)(=O)c2ccc(NC(=O)COc3ccc4ccccc4c3)cc2)s1 was read as MDM2 E3 inh -6, PKD1 inh -7, m-calpain inh 14, ROMK primary 1.5, Arbovirus inh 42* and Cl transport mod -0.64.
For CCN1CCN(Cc2nc3c(c(=O)n(C)c(=O)n3C)n2C(C)C(C)=O)CC1 (stereo unspecified) the results were MDM2 E3 inh 31*, PKD1 inh 1, m-calpain inh -4, ROMK primary 0.42 and Arbovirus inh 1.
Screening O=[N+]([O-])c1ccc(OCC(O)CN2CCN(c3ccccc3F)CC2)cc1 (stereo unspecified) returned MDM2 E3 inh -3, PKD1 inh -3, m-calpain inh 57*, Arbovirus inh 11 and Cl transport mod -0.42.
C[C@@H](C(=O)N1CCNCC1)n1cc(CCCN=C(N)N)nn1 was read as PKD1 inh 4, m-calpain inh -22, Arbovirus inh 8 and Cl transport mod 2*.
Screening CCOC(=O)c1ccc(NC(=O)N2CCN(Cc3cccc(F)c3)CC2)cc1 returned MDM2 E3 inh 10, PKD1 inh 1, m-calpain inh -37, Arbovirus inh -24 and Cl transport mod -3*.
`COCCn1c(SCCCc2ccccc2)nc2c1c(=O)[nH]c(=O)n2C` gave MDM2 E3 inh -2, PKD1 inh -5, m-calpain inh -19, Arbovirus inh -7 and Cl transport mod -2.7.
`O=P(CCCCCCCCCP(=O)(c1ccccc1)c1ccccc1)(c1ccccc1)c1ccccc1` gave MDM2 E3 inh -1, PKD1 inh -1, m-calpain inh 57*, ROMK primary -4.7*, Arbovirus inh -38 and Cl transport mod -3*.
`COc1cccc(-c2csc(N3CCN(C(=O)Nc4ccc(F)cc4)CC3)n2)c1` gave MDM2 E3 inh -6, PKD1 inh 2, m-calpain inh 31, ROMK primary -2.3, Arbovirus inh -7 and Cl transport mod 0.059.
Screening CCOC(=O)c1sc(=S)n(-c2ccccc2)c1N(C(C)=O)C(C)=O returned MDM2 E3 inh 31*, PKD1 inh 9, m-calpain inh -29, Arbovirus inh 13 and Cl transport mod -1.2.
